Test results taken from publication PMC3848259 (Cellular signalling, 2013).
Entries after “also recorded” stand apart in the source; their conditions may differ.

Assays:
RGS4-Gαo binding [1] = target: T1, RGS4-Gαo binding (Rattus norvegicus, UniProt P49799); assay: Flow Cytometry Protein Interaction Assay; details: read-out: FCPIA IC50, compounds 100 nM-100 μM, three independent experiments
T1 sequence (P49799 52-205 limits assumed): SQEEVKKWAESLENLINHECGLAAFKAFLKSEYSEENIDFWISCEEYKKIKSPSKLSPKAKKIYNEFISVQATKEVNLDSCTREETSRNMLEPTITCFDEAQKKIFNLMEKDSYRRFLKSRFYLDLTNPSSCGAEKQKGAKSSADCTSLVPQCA
Summary of the method: (§1)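 Multiplexed bead assay: biotinylated MBP-Δ51 RGS4, cysteine-free Δ51 RGS4 (seven RGS-box Cys→Ala) and His-tagged RGS8 (61–198) on separate streptavidin Luminex bead sets. Buffer 50 mM HEPES pH 7.4, 100 mM NaCl, 0.1% lubrol, 1% BSA. Test compound (100 nM–100 μM) for 15 min at RT. AlexaFluor532-Gαo (30 nM final) with GDP·AlF4 and 1 mM MgCl for 30 min at RT. Read by flow cytometry; nonlinear regression.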

[2] = target: T2, RGS4 stimulation of Gαi1 (R178M/A326S) GTP hydrolysis (Rattus norvegicus, UniProt P49799); assay: Receptor-independent steady-state GTPase acceleration protein assay; format: biochemical; details: read-out: SS-GAP IC50; 200 nM Δ51 RGS4-MBP, 6 μM Gαi1 (R178M/A326S), 300 μM GTP
T2 sequence (P49799 52-205): T1 sequence (P49799 52-205 limits assumed)
Summary of the method: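 Receptor-independent GTPase: Δ51 RGS4 (residues 52-205)-MBP with His-tagged Gαi1 R178M/A326S. Buffer: 50 mM HEPES pH 7.4, 100 mM NaCl, 0.01% Lubrol, 5 mM MgCl, 10 μg/mL BSA. Test compound in half-log steps, 100 nM–100 μM. Started with GTP; 120 min at room temperature. Quenched with HCl/malachite green plus citrate stabiliser, 20 min, then A630. IC50 by nonlinear regression; three independent experiments, duplicate wells.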

[3] = test system: RGS4 in HEK293-FlpIn-TREx/M3R/RGS4 cells; assay: Cell-based calcium signaling assay in M3-R4 cells; set-up: species or system human; details: read-out: Cellular Activity IC50, Dox treated, carbachol-stimulated calcium
RGS4-Gαo binding [4] = target: T1, RGS4-Gαo binding; assay: FCPIA reversibility; details: 100 μM compound; for inhibition of RGS4-G-protein binding: FCPIA; for reversibility of RGS4 inhibition: beads washed three times, ten minute washing period
Summary of the method: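 Biotinylated RGS4 on streptavidin Luminex beads preincubated 30 min at room temperature with 100 μM test compound or DMSO, then washed three times in 50 mM HEPES pH 7.4/100 mM NaCl/0.1% lubrol/1% BSA. Beads split: one set re-dosed with 100 μM compound, other DMSO. Each then mixed with AlexaFluor 532-Gαo (30 nM final) plus GDP·AlF4/1 mM MgCl. Binding read by flow cytometry. Three independent experiments.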

RGS7 = target: T3, RGS7 (Homo sapiens, UniProt P49802); assay: Multiplexed FCPIA, RGS7; format: binding; details: 100 nM to 100 μM, RGS7 lacks cysteine residues
T3 sequence (P49802 333-448 limits assumed): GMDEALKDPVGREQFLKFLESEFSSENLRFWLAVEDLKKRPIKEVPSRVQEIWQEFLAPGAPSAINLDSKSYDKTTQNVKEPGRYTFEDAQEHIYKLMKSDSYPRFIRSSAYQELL

RGS16 = target: T4, RGS16 (Homo sapiens, UniProt O15492); assay: Multiplexed FCPIA, RGS16; format: binding; details: 100 nM to 100 μM
T4 sequence (O15492 1-202): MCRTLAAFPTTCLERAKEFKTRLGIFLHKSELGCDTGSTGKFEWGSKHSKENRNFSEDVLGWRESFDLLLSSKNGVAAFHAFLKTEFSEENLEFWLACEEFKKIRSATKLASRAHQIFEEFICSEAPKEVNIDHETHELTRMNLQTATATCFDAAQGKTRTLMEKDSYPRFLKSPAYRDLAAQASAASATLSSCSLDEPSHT
Summary of the method: (§2)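 Biotinylated RGS proteins (RGS16 full-length, RGS19 ΔC11, both MBP fusions) were each coupled to separate streptavidin Luminex bead sets and pooled per well. Buffer: 50 mM HEPES pH 7.4, 100 mM NaCl, 0.1% lubrol, 1% BSA. Test compound (100 nM–100 μM) or DMSO added for 15 min at room temperature. AlexaFluor 532-Gαo (30 nM final) with GDP·AlF4/1 mM MgCl added for 30 min. Flow-cytometric binding read; nonlinear regression.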

RGS4 (-Cys) = RGS4 (-Cys) (Homo sapiens, UniProt P49798, C132A/C148A/C183A/C197A/C204A/C71A/C95A); assay: Multiplexed FCPIA, RGS4 lacking cysteines; format: binding
Summary of the method: as §1

RGS8 = target: T5, RGS8 (Homo sapiens, UniProt P57771); assay: Multiplexed FCPIA, RGS8; format: binding
T5 sequence (P57771 61-198 isoform P57771-2): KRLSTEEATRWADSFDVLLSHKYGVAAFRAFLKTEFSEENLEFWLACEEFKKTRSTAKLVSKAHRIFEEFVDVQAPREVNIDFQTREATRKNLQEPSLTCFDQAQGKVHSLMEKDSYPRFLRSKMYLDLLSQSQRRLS
Summary of the method: as §1

RGS19 = target: T6, RGS19 (Homo sapiens, UniProt P49795); assay: Multiplexed FCPIA, RGS19; format: binding; details: 100 nM to 100 μM
T6 sequence (P49795 1-206 limits assumed): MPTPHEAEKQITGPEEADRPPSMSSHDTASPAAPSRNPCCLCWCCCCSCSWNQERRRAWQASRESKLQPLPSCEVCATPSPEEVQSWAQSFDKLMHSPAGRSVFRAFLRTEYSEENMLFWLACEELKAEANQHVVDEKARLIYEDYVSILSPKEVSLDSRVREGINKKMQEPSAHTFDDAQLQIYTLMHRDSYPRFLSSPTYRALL
Summary of the method: as §2

RGS4 (-Cys), sequence (P49798 52-205 C71A/C95A/C132A/C148A/C183A/C197A/C204A limits assumed, species assumed): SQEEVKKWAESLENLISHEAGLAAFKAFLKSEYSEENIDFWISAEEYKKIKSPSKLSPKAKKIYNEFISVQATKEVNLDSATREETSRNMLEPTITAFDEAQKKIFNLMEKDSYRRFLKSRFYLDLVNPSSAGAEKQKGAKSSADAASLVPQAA

SMILES	IC50 (RGS4-Gαo binding [1])	IC50 [2]	IC50 [3]	inhibition of RGS4-G-protein binding (RGS4-Gαo binding [4])	reversibility of RGS4 inhibition (RGS4-Gαo binding [4])	activity towards RGS7 (RGS7)	activity against RGS16 (RGS16)	Inhibition of Gα binding to RGS4 (-Cys) (RGS4 (-Cys))	Inhibition of Gα binding to RGS8 (RGS8)	potency difference RGS4 versus RGS19 (RGS19)
O=C1N=c2ccccc2=C1c1c(O)n(-c2cccc(F)c2)[nH]c1=O [CID 5428579]	8.2 µM	55.8 µM	35.5 µM	greater than 85%	more than 50%	showed activity towards RGS7; also recorded: activity was observed	activity was observed			
COc1ccc(NC(=O)/C(Cl)=C(/Cl)[S+]([O-])Cc2ccccc2)cn1 (stereo not drawn) [CID 1472216]	1.7 ± 0.5 µM	1.6 ± 0.4 µM								
Cc1ccc(/C=C2\C(=O)NC(=S)N(c3ccc(F)cc3)C2=O)s1 [CID 1389577]	18.3 µM	10.9 µM	15 µM	greater than 85%	more than 50%	showed activity towards RGS7; also recorded: activity was observed				
Br.CCCN1CCc2cc(O)cc3c2[C@H]1Cc1ccc(O)c(O)c1-3 [CID 10069059]								Inhibition of Gα binding to RGS4 (-Cys) or RGS8 occurred	Inhibition of Gα binding to RGS4 (-Cys) or RGS8 occurred	
CN1C(=O)/C(=C\c2ccc(Br)s2)C(=O)NC1=S [CID 1777233]	15.3 µM	9.4 µM	20 µM	greater than 85%	more than 50%					2 fold
Br.CN1CCc2cc(O)cc3c2[C@H]1Cc1ccc(O)c(O)c1-3 [CID 11957531]								Inhibition of Gα binding to RGS4 (-Cys) or RGS8 occurred	Inhibition of Gα binding to RGS4 (-Cys) or RGS8 occurred	
O=C1NC(=S)N(c2ccccc2F)C(=O)/C1=C\c1cccs1 [CID 1905297]	27.9 µM	35.6 µM	23.8 µM	greater than 85%	more than 50%					
